Consider one compound from paper PMC10951545 (Heliyon, 2024).

Where a SMILES comes first, the peptide text is derived from it. Bridges are numbered along the chain shown (N, C = ends). [ ]: non-standard residue; d: D form. The star is where a group is joined. X1 = CC[C@H](C)CCCCC(=O)*; Dab = NCC[C@H](N)C(=O)O

Data set [1] relates to ventilator-associated pneumonia caused by multidrug-resistant bacteria. Description: Evaluation of clinical efficacy. To be noted: control group (polymyxin B alone), n = 28. The class given is in vivo, patients.
A further data set is described as follows: Complications. To be noted: number of patients (%). The class given is in vivo. The method, boiled down:
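ICU patients with severe pulmonary infection were given IV polymyxin B sulfate as an approx. 1 h drip (loading 15,000 U/Kg, then 20,000 U/Kg/d in two doses), either alone or with CVVH (35 ml/kg/h, blood flow 200 ml/min). The incidence of skin pigmentation, nephrotoxicity and 28-day mortality was recorded per group, and the groups were compared.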

The mark [2] stands for this setting: control group (polymyxin B alone), n = 28.
The mark [3] stands for this setting: observation group (polymyxin B + CRRT), n = 7.

`CC[C@H](C)CCCCC(=O)N[C@@H](CCN)C(=O)N[C@H](C(=O)N[C@@H](CCN)C(=O)N[C@H]1CCNC(=O)[C@H]([C@@H](C)O)NC(=O)[C@H](CCN)NC(=O)[C@H](CCN)NC(=O)[C@H](CC(C)C)NC(=O)[C@@H](Cc2ccccc2)NC(=O)[C@H](CCN)NC1=O)[C@@H](C)O` [polymyxin B] (X1-[Dab]T[Dab][Dab][Dab][dF]L[Dab][Dab]T; lactam 4-C) had a response rate in data set [1] of 50.00%. Further, in “Complications” (setting [2]), the 28-day mortality is 8 (28.57), the Nephrotoxicity was 6 (21.43) and the Skin pigmentation is on record as 3 (10.71). In addition, in the data set “Complications” (setting [3]), the 28-day mortality is 4 (57.14), the Nephrotoxicity was 1 (14.29) and the Skin pigmentation is recorded as 2 (28.57).
